Results taken from ChEMBL document CHEMBL2440001, “Design and synthesis of novel 3,5-bis-N-(aryl/heteroaryl) carbamoyl-4-aryl-1,4-dihydropyridines as small molecule BACE-1 inhibitors” (Bioorg Med Chem, 2013).
Peptide text beside a SMILES is read from it. * marks the point of attachment. X1 = C[C@H](NC[C@H](C)N*)C(=O)N[C@@H](CCC(=O)O)C(=O)N[C@@H](Cc1ccccc1)C(=O)O

Key:
[1] = organism: Cavia porcellus; assay: Antagonist activity at calcium channel albino guinea pig ileal longitudinal smooth muscle assessed as inhibition of KCl-induced contraction
Procedure, shortened: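 Fasted guinea-pig ileal longitudinal smooth muscle, 2 cm segments under 0.5 g resting tension, contracted with 40 mM KCl. Compounds were added cumulatively, and relaxation was expressed as percent of control. IC30 (30% relaxation) was read graphically from the curves.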

[2] = biological target: T1, Beta-secretase 1 (Homo sapiens, UniProt P56817); assay: Inhibition of recombinant human BACE-1 using SEVNLDAEFK as substrate after 90 mins by FRET assay
T1 sequence (P56817 whole entry): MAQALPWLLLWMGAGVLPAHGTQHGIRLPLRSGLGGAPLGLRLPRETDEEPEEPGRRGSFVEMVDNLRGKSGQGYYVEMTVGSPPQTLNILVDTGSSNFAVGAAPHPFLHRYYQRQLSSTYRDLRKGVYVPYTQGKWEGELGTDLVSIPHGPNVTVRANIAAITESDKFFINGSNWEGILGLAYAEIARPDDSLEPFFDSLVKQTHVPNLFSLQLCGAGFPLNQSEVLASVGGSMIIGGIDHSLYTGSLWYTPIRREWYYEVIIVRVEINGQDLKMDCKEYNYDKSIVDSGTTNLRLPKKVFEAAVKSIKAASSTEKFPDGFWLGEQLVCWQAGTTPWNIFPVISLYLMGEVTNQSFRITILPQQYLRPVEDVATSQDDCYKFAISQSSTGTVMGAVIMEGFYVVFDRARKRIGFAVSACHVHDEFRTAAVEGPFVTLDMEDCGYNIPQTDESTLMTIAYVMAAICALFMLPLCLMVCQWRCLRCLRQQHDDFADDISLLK

[3] = biological target: T1, Beta-secretase 1; assay: Inhibition of recombinant human BACE-1 using SEVNLDAEFK as substrate at 10 uM after 90 mins by FRET assay
[4] = biological target: T1, Beta-secretase 1; assay: Inhibition of recombinant human BACE-1 using SEVNLDAEFK as substrate at 50 uM after 90 mins by FRET assay

SMILES	IC15 [1]	IC50 [2] [µM]	inhibition [3] [%]	inhibition [4] [%]	IC30 [1] [µM]
CC1=C(C(=O)Nc2nc(C)cs2)C(c2ccco2)C(C(=O)Nc2nc(C)cs2)=C(C)N1	2.26 µM	6.78	66.4	95.1	
CC(C)C[C@H](NC(=O)[C@H](CC(N)=O)NC(=O)[C@@H](NC(=O)[C@@H](N)CCC(=O)O)C(C)C)C(=O)N[C@@H](C)CN[C@@H](C)C(=O)N[C@@H](CCC(=O)O)C(=O)N[C@@H](Cc1ccccc1)C(=O)O (H-EVNL-X1)		0.003			
CCOc1ccc2nc(NC(=O)C3=C(C)NC(C)=C(C(=O)Nc4nc5ccc(OCC)cc5s4)C3c3cccc([N+](=O)[O-])c3)sc2c1			49.1	94	
CC1=C(C(=O)Nc2nc3ccccc3s2)C(c2ccc([N+](=O)[O-])cc2)C(C(=O)Nc2nc3ccccc3s2)=C(C)N1			49.8	90.8	
CC1=C(C(=O)Nc2nc3ccccc3s2)C(c2ccccc2)C(C(=O)Nc2nc3ccccc3s2)=C(C)N1			44.9		
COc1ccc(C2C(C(=O)Nc3nc(C)cs3)=C(C)NC(C)=C2C(=O)Nc2nc(C)cs2)cc1			44.4	86.3	
CC1=C(C(=O)Nc2cc(C)on2)C(c2ccc[nH]2)C(C(=O)Nc2cc(C)on2)=C(C)N1			24.1	57.4	
CC1=C(C(=O)Nc2nc(C)cs2)C(c2ccccc2[N+](=O)[O-])C(C(=O)Nc2nc(C)cs2)=C(C)N1	1.82 µM	4.66	69.4	95	
CC1=C(C(=O)Nc2nccs2)C(c2ccc([N+](=O)[O-])cc2)C(C(=O)Nc2nccs2)=C(C)N1			28.1	46.8	
CC1=C(C(=O)Nc2nc(C)cs2)C(c2ccc([N+](=O)[O-])cc2)C(C(=O)Nc2nc(C)cs2)=C(C)N1	4.63 µM	4.21	77.2	88	
CC1=C(C(=O)Nc2nc(C)cs2)C(c2cccc([N+](=O)[O-])c2)C(C(=O)Nc2nc(C)cs2)=C(C)N1			34.8	70.4	
COC(=O)C1=C(C)NC(C)=C(C(=O)OC)C1c1ccccc1[N+](=O)[O-]	0.00202 µM				0.00927
CC1=C(C(=O)Nc2cc(C)on2)C(c2ccc([N+](=O)[O-])cc2)C(C(=O)Nc2cc(C)on2)=C(C)N1			23.5	43	
CC1=C(C(=O)Nc2cc(C)on2)C(c2ccccc2[N+](=O)[O-])C(C(=O)Nc2cc(C)on2)=C(C)N1			12.7	54	
CC1=C(C(=O)Nc2nc3ccccc3s2)C(c2ccccc2[N+](=O)[O-])C(C(=O)Nc2nc3ccccc3s2)=C(C)N1	6.47 ×10⁻⁷ M	4.27	65.6	87.2	
CC1=C(C(=O)Nc2nc3ccccc3s2)C(c2cccc([N+](=O)[O-])c2)C(C(=O)Nc2nc3ccccc3s2)=C(C)N1			49.4	56.2	
CC1=C(C(=O)Nc2cc(C)on2)C(c2cccc([N+](=O)[O-])c2)C(C(=O)Nc2cc(C)on2)=C(C)N1			11.6		
